Measured values as given in ChEMBL document CHEMBL6177920, “Natural product-inspired [3 + 2] cycloaddition-based spirooxindoles as dual anticancer agents: synthesis, characterization, and biological evaluation by in vitro and in silico methods” (RSC Med Chem, 2025).
Active and inactive are the calls of the source. The calls are words filed in the database; no cut-off is given here.

Legend:
[1] = system: MCF7; assay: Induction of cell cycle arrest in human MCF7 cells assessed as increase in cells at sub G0/G1 phase at 200 uM incubated for 48 hrs by flow cytometric analysis (reference value: 2.57 %); assay type: functional
[2] = system: HCT-15; assay: Induction of cell cycle arrest in human HCT-15 cells assessed as reduction in S phase at 200 uM; assay type: functional, cell-based
Procedure, shortened: (§1)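 HCT 15 cells at 2 × 10^5/2 mL/well treated 48 h with 50, 100 or 200 µM, with DMSO control. Trypsinized, centrifuged 300 × g for 5 min, fixed 30 min in cold 70% ethanol on ice. Treated with RNase A 4 h, then propidium iodide 10 min at room temperature. Flow cytometry gave % sub-G0/G1, G0/G1, S and G2/M.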

[3] = system: HCT-15; assay: Induction of cell cycle arrest in human HCT-15 cells assessed as reduction in G0/G1 phase at 200 uM; assay type: functional, cell-based; procedure, shortened: as §1
[4] = system: HCT-15; assay: Induction of cell cycle arrest in human HCT-15 cells assessed as decrease in cells at G2/M phase at 200 uM; assay type: functional, cell-based; procedure, shortened: as §1
[5] = system: HCT-15; assay: Induction of cell cycle arrest in human HCT-15 cells assessed as decrease in cells at G0/G1 phase at 100 uM; assay type: functional, cell-based; procedure, shortened: as §1
[6] = system: MDA-MB-468; assay: Induction of apoptosis in human MDA-MB-468 cells assessed as cell death by measuring red signals by acridine orange/EtBr staining based analysis; assay type: functional; settings: read-out: LD50 (the source's name)
Procedure, shortened: (§2)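 Cells seeded 0.3 × 10^6/well and grown about 36 h. Exposed 48 h to 250, 500 and 1000 µM (MDA-MB-468) or 500, 1000 and 2000 µM (HCT 15); 0.5% DMSO control. Trypsinized, stained 5 min with EtBr (100 µM) plus acridine orange (100 µM). Fluorescence microscopy counted green live versus orange dead cells, reported as % dead cells.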

[7] = system: HCT-15; assay: Induction of cell cycle arrest in human HCT-15 cells assessed as decrease in cells at G2/M phase at 100 uM; assay type: functional, cell-based; procedure, shortened: as §1
[8] = system: HCT-15; assay: Induction of apoptosis in human HCT-15 cells assessed as cell death by measuring red signals by acridine orange/EtBr staining based analysis; assay type: functional; settings: read-out: LD50 (the source's name); procedure, shortened: as §2
[9] = system: MDA-MB-468; assay: Antiproliferative activity against human MDA-MB-468 cells assessed as inhibition of cell proliferation incubated for 24 to 72 hrs by SRB assay; assay type: functional, cell-based
Procedure, shortened: (§3)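 Cells seeded 1 × 10^4/well in DMEM + 10% FBS, incubated overnight at 37 °C, 5% CO2. Treated with serial dilutions, 62.5–1000 µM for MDA-MB-468 and 62.5–2000 µM for HCT 15, for 24, 48 and 72 h. DMSO 0.5% in the 2x working stock. Sulforhodamine-B read-out, % inhibition = (control − sample)/control × 100. Triplicate experiments, ≥4 replicates per concentration.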

[10] = system: HCT-15; assay: Induction of apoptosis in human HCT-15 cells assessed as decrease in caspase 3 activity; assay type: functional, cell-based
Procedure, shortened: (§4)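 Cells seeded 5 × 10^5/2 mL and incubated overnight at 37 °C. Treated 24 h at 37 °C with 62.5–1000 µM (MDA-MB-468) or 62.5–2000 µM (HCT 15), then a further 24 h incubation step. Trypsinized, fixed in cold 70% ethanol 30 min at −20 °C, PBS-washed, stained 30 min in the dark at room temperature with anti-caspase-3/7 antibody. FACS on FL1 gave % caspase-3 cells; mean ± SD of triplicates.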

[11] = system: MDA-MB-468; assay: Induction of apoptosis in human MDA-MB-468 cells assessed as increase in caspase 3 activity; assay type: functional, cell-based; procedure, shortened: as §4
[12] = system: HCT-15; assay: Induction of cell cycle arrest in human HCT-15 cells assessed as decrease in cells at S phase at 100 uM; assay type: functional, cell-based; procedure, shortened: as §1
[13] = system: HCT-15; assay: Induction of cell cycle arrest in human HCT-15 cells assessed as decrease in cells at sub G0/G1 phase at 100 uM; assay type: functional, cell-based; procedure, shortened: as §1
[14] = system: HCT-15; assay: Antiproliferative activity against human HCT-15 cells assessed as inhibition of cell proliferation incubated for 24 to 72 hrs by SRB assay; assay type: functional, cell-based; procedure, shortened: as §3
[15] = system: HCT-15; assay: Induction of apoptosis in human HCT-15 cells assessed as decrease in caspase 3 activity at 2000 uM; assay type: functional, cell-based
Procedure, shortened: (§5)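 Cells were plated at 5 × 10^5 per 2 mL in 6-well plates and held overnight at 37 °C in CO2. They were then treated for 24 h at 37 °C, with MDA-MB-468 at 62.5–1000 µM and HCT 15 at 62.5–2000 µM. Cells were trypsinized, fixed 30 min at −20 °C in cold 70% ethanol, PBS-washed and labelled with anti-caspase-3/7 antibody (30 min, dark, RT). Flow cytometry (FL1) gave % caspase-3-expressing cells, triplicate, mean ± SD.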

[16] = system: MDA-MB-468; assay: Induction of apoptosis in human MDA-MB-468 cells assessed as increase in caspase 3 activity at 62.5 to 1000 uM; assay type: functional, cell-based; settings: dose 62.5-1000 µM; procedure, shortened: as §5
[17] = system: MDA-MB-468; assay: Induction of cell cycle arrest in human MDA-MB-468 cells assessed as increase in cells at G0/G1 phase at 50 uM; assay type: functional, cell-based
Procedure, shortened: (§6)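 MDA-MB-468 or HCT 15 cells were seeded at 2 × 10^5 per 2 mL well in 6-well plates and exposed for 48 h to 50, 100 or 200 µM, with DMSO as control. Cells were trypsinized, spun 300×g for 5 min at 25 °C and fixed in cold 70% ethanol (30 min, ice). RNase A (100 µM, 4 h) was added, then PI (stock 50 µM, 10 min, RT). Phase distribution (sub-G0/G1, G0/G1, S, G2/M) was read by flow cytometry.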

[18] = system: HCT-15; assay: Induction of cell cycle arrest in human HCT-15 cells assessed as decrease in cells at S phase at 50 to 200 uM; assay type: functional, cell-based; settings: dose 50-200 µM; procedure, shortened: as §6
[19] = system: HCT-15; assay: Induction of cell cycle arrest in human HCT-15 cells assessed as decrease in cells at G0/G1 phase at 50 to 200 uM; assay type: functional, cell-based; settings: dose 50-200 µM; procedure, shortened: as §6
[20] = system: MDA-MB-468; assay: Induction of cell cycle arrest in human MDA-MB-468 cells assessed as increase in cells at sub G0/G1 phase at 200 uM (reference value: 1.78 %); assay type: functional; procedure, shortened: as §6
[21] = system: MDA-MB-468; assay: Induction of cell cycle arrest in human MDA-MB-468 cells assessed as decrease in cells at S phase at 50 to 200 uM; assay type: functional, cell-based; settings: dose 50-200 µM; procedure, shortened: as §6
[22] = system: HCT-15; assay: Induction of cell cycle arrest in human HCT-15 cells assessed as accumulation of cells at G2/M phase at 200 uM (reference value: 12.25 %); assay type: functional; settings: time 48 hrs
[23] = system: MDA-MB-468; assay: Induction of cell cycle arrest in human MDA-MB-468 cells assessed as decrease in cells at G0/G1 phase at 100 to 200 uM; assay type: functional, cell-based; settings: dose 100-200 µM; procedure, shortened: as §6
[24] = system: MDA-MB-468; assay: Induction of cell cycle arrest in human MDA-MB-468 cells assessed as decrease in cells at G2/M phase at 50 to 200 uM; assay type: functional, cell-based; settings: dose 50-200 µM; procedure, shortened: as §6

**Q.** With `C=C1CC[C@H](O)C/C1=C/C=C1\CCC[C@]2(C)[C@@H]([C@H](C)CCCC(C)C)CC[C@@H]12` [CHOLECALCIFEROL] as the compound, how does the Activity [1] read?
**A.** 46.66%

**Q.** What about the Activity [2] of the same compound?
**A.** Active

**Q.** And the Activity [3]?
**A.** Active

**Q.** What about the Activity [4] of the same compound?
**A.** Active

**Q.** With `O=c1[nH]cc(F)c(=O)[nH]1` [FLUOROURACIL] as the compound, how does the Activity [5] read?
**A.** Active

**Q.** And the CC50 [6]?
**A.** 495 µM

**Q.** What about the Activity [7] of the same compound?
**A.** Active

**Q.** What about the CC50 [8] of the same compound?
**A.** 426 µM

**Q.** What about the IC50 [9] of the same compound?
**A.** 551 µM

**Q.** What about the IC50 [10] of the same compound?
**A.** 426 µM

**Q.** What about the IC50 [11] of the same compound?
**A.** 495 µM

**Q.** What about the Activity [12] of the same compound?
**A.** Active

**Q.** And the Activity [13]?
**A.** inactive

**Q.** And the IC50 [14]?
**A.** 579 µM

**Q.** `CCOc1ccc([C@@H]2C3CSCN3[C@]3(C(=O)Nc4ccccc43)[C@H]2C(=O)c2ccc(C)cc2)cc1OC` (stereo not given in full) was tested. Which Activity [15] did it give?
**A.** inactive

**Q.** And the CC50 [6]?
**A.** 281 µM

**Q.** And the Activity [16]?
**A.** Active

**Q.** What about the Activity [17] of the same compound?
**A.** inactive

**Q.** What about the Activity [18] of the same compound?
**A.** Active

**Q.** And the Activity [19]?
**A.** Active

**Q.** What about the CC50 [8] of the same compound?
**A.** 312 µM

**Q.** What about the Activity [20] of the same compound?
**A.** 44.5%

**Q.** What about the Activity [21] of the same compound?
**A.** Active

**Q.** What about the IC50 [9] of the same compound?
**A.** 361 µM

**Q.** And the Activity [22]?
**A.** 43.5%

**Q.** And the IC50 [10]?
**A.** 365 µM

**Q.** And the IC50 [11]?
**A.** 407 µM

**Q.** What about the Activity [23] of the same compound?
**A.** Active

**Q.** What about the Activity [24] of the same compound?
**A.** Active

**Q.** What about the IC50 [14] of the same compound?
**A.** 274 µM
